The text below walks through data of ChEMBL document CHEMBL1177860, “Design, synthesis, and pharmacological evaluation of the aqueous prodrugs of desmethyl anethole trithione with hepatoprotective activity” (Eur J Med Chem, 2010).

Data set [1] can be described thus: Chemical stability in phosphate buffer solution at pH 1.10 to 6.84 at 60 degC up to 24 hrs by HPLC analysis. Format: physicochemical. Conditions: pH 1.1, 24 h. The procedure, abridged: (§1)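 Phosphate buffers at pH 1.10, 4.02, 6.84, 9.14 and 12.02, held at 37 °C and at 60 °C. Remaining compound quantified by HPLC at 0, 1, 2, 4, 8, 16 and 24 h.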
The subject of data set [2] is Mus musculus. Kind of data set: Hepatoprotective activity in Kunming mouse assessed as reduction of CCL4-induced increase of serum AST level at 2 mg/kg, ip administered 0.5 hrs before CCL4 challenge measured after 16 hrs. Format: functional. Conditions: route intraperitoneal. The procedure, abridged: (§2)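 Adult male Kunming mice (20–22 g), fasted the day before, in groups of ten. Compound given ip at 1, 2 or 4 mg/kg, followed 0.5 h later by ip CCl₄ (5 mL/kg as 0.2% peanut oil solution). Controls: saline alone, and CCl₄ alone. Orbital blood taken at 16 h; serum assayed for ALT and AST. Mean ± S.D., compared with the CCl₄ group.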

Data set [3] has as its system Mus musculus. Kind of data set: Hepatoprotective activity in Kunming mouse assessed as reduction of CCL4-induced increase of serum ALT level at 1 mg/kg, ip administered 0.5 hrs before CCL4 challenge measured after 16 hrs. Format: functional. As to conditions: route intraperitoneal. The essentials:
as §2

A short description of data set [4]: Aqueous solubility in water after 24 hrs by HPLC analysis. Format: physicochemical. The procedure, abridged: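 Water (10 mL) added to the solid; sonicated 5 min, then stirred 24 h in a 25 °C water bath. Centrifuged at 10 000 rpm for 10 min, supernatant membrane-filtered and quantified by HPLC.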
A short description of data set [5]: Chemical stability in phosphate buffer solution at pH 1.10 to 12.02 at 37 degC up to 24 hrs by HPLC analysis. The format is physicochemical. Conditions: pH 1.1, 24 h. The procedure, abridged:
as §1

A further data set relates to Plasma. Kind of data set: Stability in mouse plasma up to 12 hrs by HPLC analysis. The format is ADME, cell-free. The essentials:
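Aqueous compound solution (1.0 mL, 50 stock) added to 5 mL mouse plasma, kept at 37 ± 1 °C. 200 aliquots taken at 0, 1, 2, 4, 8 and 12 h, mixed with 400 acetonitrile for 5 min, centrifuged at 10 000 rpm for 5 min, and supernatant analysed by HPLC.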

Data set [6] concerns Mus musculus. The experiment in a line: Hepatoprotective activity in Kunming mouse assessed as reduction of CCL4-induced increase of serum AST level at 4 mg/kg, ip administered 0.5 hrs before CCL4 challenge measured after 16 hrs. As to conditions: route intraperitoneal. The format is functional. The procedure, abridged: as §2
Data set [7] concerns Mus musculus. The experiment in a line: Hepatoprotective activity in Kunming mouse assessed as reduction of CCL4-induced increase of serum AST level at 1 mg/kg, ip administered 0.5 hrs before CCL4 challenge measured after 16 hrs. As to conditions: route intraperitoneal. The format is functional. The procedure, abridged:
as §2

Data set [8] relates to Mus musculus. Kind of data set: Hepatoprotective activity in Kunming mouse assessed as reduction of CCL4-induced increase of serum ALT level at 2 mg/kg, ip administered 0.5 hrs before CCL4 challenge measured after 16 hrs. The format is functional. As to conditions: route intraperitoneal. The procedure, abridged: as §2
The subject of data set [9] is Mus musculus. The experiment in a line: Hepatoprotective activity in Kunming mouse assessed as reduction of CCL4-induced increase of serum ALT level at 4 mg/kg, ip administered 0.5 hrs before CCL4 challenge measured after 16 hrs. Format: functional. As to conditions: route intraperitoneal. The essentials: as §2
Data set [10] concerns Mus musculus. Kind of data set: In vivo metabolic stability in Kunming mouse assessed as 5-(4-hydroxyphenyl)-3H-1,2-dithiole-3-thione level in plasma at 10 mg/kg, ip measured up to 8 hrs by HPLC analysis. The format is ADME, organism-based. Details: dose 10 mg/kg, route intraperitoneal. The essentials: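 Male Kunming mice, ten groups of four, given 10.00 mg/kg ip. Orbital blood (0.5 mL) taken into heparinized tubes at 0.02–8 h. Plasma precipitated with 2 volumes acetonitrile, sonicated, centrifuged, and analysed by HPLC at 354 nm. Plasma calibration curve spans 0.05–31.11 with six points; QC at three levels.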

Where only a bound is given, the exact number is not on record here.

For the compound `Cl.S=c1cc(-c2ccc(OCCN3CCOCC3)cc2)ss1`, the Stability entry (in data set [1]; in data set [5]; in the data set on Plasma) was “Stable” each time. For the same compound, the Activity with Mus musculus [2] was 552.5 IU/L; in the data set on Mus musculus [3], 595.4 IU/L; with Mus musculus [6], 824.9 IU/L; in the data set with Mus musculus [7], 851.7 IU/L; in the data set with Mus musculus [8] it was 468 IU/L; with Mus musculus [9], 457.7 IU/L. In data set [4], this compound returned a solubility at 24 h greater than 20000 µg/mL.

On to `Cl.S=c1cc(-c2ccc(OCCN3CCCC3)cc2)ss1`, for which the Stability result (in data set [1]; in [5]; with Plasma) was “Stable” throughout. Moreover, the Activity stood at 582.9 IU/L in the data set with Mus musculus [2]; 416.6 IU/L with Mus musculus [3]; 607.8 IU/L with Mus musculus [6]; 501.2 IU/L in the data set with Mus musculus [7]; 535.9 IU/L with Mus musculus [8]; 561.5 IU/L in the data set with Mus musculus [9]. The solubility at 24 h in data set [4] is greater than 20000 µg/mL.

In the case of `Cl.S=c1cc(-c2ccc(OCCN3CCCCC3)cc2)ss1`, the Stability entry (in data set [1]; in [5]; with Plasma) was “Stable” each time. Moreover, the Activity stood at 416.8 IU/L in the data set with Mus musculus [2]; 169.3 IU/L in the data set on Mus musculus [3]; 423.9 IU/L in the data set with Mus musculus [6]; 920.6 IU/L in the data set on Mus musculus [7]; 259.6 IU/L with Mus musculus [8]; 382.9 IU/L in the data set with Mus musculus [9]. The same compound registered a solubility at 24 h in data set [4] greater than 20000 µg/mL.

Regarding `S=c1cc(-c2ccc(OCC[n+]3ccccc3)cc2)ss1.[Br-]`, the Stability result (in data set [1]; in data set [5]; in the data set on Plasma) was “Stable” in each case. For the same compound, the Activity is listed as 617.8 IU/L with Mus musculus [2]; 426.1 IU/L in the data set with Mus musculus [3]; 784.3 IU/L with Mus musculus [6]; 559.2 IU/L in the data set with Mus musculus [7]; 630.1 IU/L in the data set with Mus musculus [8]; 685 IU/L in the data set on Mus musculus [9]. In data set [4], the concentration in solution (solubility at 24 h) came to 2300 µg/mL.

Consider `CN(C)c1cc[n+](CCOc2ccc(-c3cc(=S)ss3)cc2)cc1.[Br-]`, for which the Stability result (in data set [1]; in [5]; with Plasma) was “Stable” each time. Further, in data set [4], the concentration in solution (solubility at 24 h) came to 2800 µg/mL.

For `CN(C)CCOc1ccc(-c2cc(=S)ss2)cc1.Cl`, the Stability entry (in [1]; in [5]; in the data set on Plasma; with Mus musculus [10]) was “Stable” throughout. In addition, the Activity is listed as 215.7 IU/L in the data set with Mus musculus [2]; 216.5 IU/L in the data set with Mus musculus [3]; 284.1 IU/L in the data set on Mus musculus [6]; 310.9 IU/L with Mus musculus [7]; 109.7 IU/L in the data set on Mus musculus [8]; 171.6 IU/L in the data set with Mus musculus [9]. Besides, the solubility at 24 h in data set [4] is greater than 20000 µg/mL.

Consider `CC[N+](CC)(CC)CCOc1ccc(-c2cc(=S)ss2)cc1.[Br-]`, for which the Stability result (in data set [1]; in data set [5]; with Plasma) was “Stable” each time. For the same compound, the solubility at 24 h in [4] was found to be 3500 µg/mL.

For the compound `Oc1ccc(-c2cc(=S)ss2)cc1`, the Stability entry (in [1]; in [5]; in the data set on Plasma) was “Stable” in each case. This compound gave a solubility at 24 h in data set [4] of less than 130 µg/mL.

Regarding `COc1ccc(-c2cc(=S)ss2)cc1` [ANETHOLTRITHION], the Stability result (in data set [1]; in [5]; in the data set with Plasma) was “Stable” in each case. For the same compound, the Activity in the data set with Mus musculus [2] was determined as 265.9 IU/L; with Mus musculus [3], 150.7 IU/L; in the data set on Mus musculus [6], 407.1 IU/L; with Mus musculus [7], 269.6 IU/L; in the data set on Mus musculus [8], 112.4 IU/L; in the data set with Mus musculus [9] it was 177.2 IU/L. The solubility at 24 h in data set [4] was less than 10 µg/mL.
